A short description of test [1]: inhibitors of TNFa-induced NFkB p65 translocation, primary screen, imaging, HUVEC, MLSMR starter and 10KST1 sets (AID 438;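 active means inhibition above 20% together with a positive visual image hit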;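 further: compound added about 3h40 before a 20 min TNFalpha stimulation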;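 on inhibition: signal is the nuclear over cytoplasmic p65 intensity ratio per well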). The following applies: HUVEC TNFa-induced p65 nuclear translocation; cell count: measured here: nuclei count (cytotoxicity indicator), at 2.08 µM; inhibition: at 2 µM, stronger effect = higher value, 0% TNFa-plus-vehicle, 100% no-TNFa wells.
Test [2] in a line: inhibitors of mutant huntingtin aggregation, primary screen, imaging, exon1htt(103Q)mCFP cells, high-content imaging (AID 483;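 active means visual image review flags a hit and inhibition of aggregation exceeds 20%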;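 further: compound exposure lasted 3 days before fixation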;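 on nuclei count: percent of the per-plate median nuclei count of sample wells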). The following applies: exon1htt(103Q)mCFP cell line, aggregate imaging, at 2 µM; inhibition of aggregation: stronger effect = higher value; nuclei count: measured here: cell count, toxicity.
A short description of test [3]: inhibitors of E-selectin induction by TNFa, primary screen, imaging, HUVEC, immunofluorescence, MLSMR starter and 10KST1 sets (AID 487;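 active means visually confirmed hit in the image check and inhibition above 20%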;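 on inhibition: signal is fraction of cell area covered by stained E-selectin grains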;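 on nuclei count: 100% = median nuclei count of all wells on the same plate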). To be noted: HUVEC TNFalpha-induced E-selectin immunofluorescence imaging, at 2 µM; inhibition: stronger effect = higher value; nuclei count: measured here: cell number, toxicity.
Test [4] addresses Voltage-gated potassium channel subunit beta-2 (Rattus norvegicus) (UniProt P62483). In words: KvBeta enzyme negative modulators, primary screen, biochemical, NADPH fluorescence (AID 622;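 active means fluorescence slope higher than the sample average by over 3 SD, cut at about -0.22 in these data, passing the limit was not always enough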;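 further: slope of raw intensity against log time taken from 70 to 1610 s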). To be noted: recombinant KvBeta, 4-cyanobenzaldehyde reduction, at 10 µM, stronger effect = higher value.
Test [5] has the same target. The test can be described thus: KvBeta positive modulators, primary screen, biochemical, NADPH fluorescence (AID 623;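 active means NADPH fluorescence slope more negative than the mean of all samples by about 3 SD, 99.7% confidence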;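 further: fluorescence intensity change per second fitted from 20 to 320 s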). To be noted: Recombinant KvBeta, NADPH fluorescence decrease slope, 10 min; at 10 µM; stronger effect = lower value.
Test [6] addresses Muscarinic acetylcholine receptor M4 (Homo sapiens) (UniProt P08173). The test can be described thus: compounds altering M4/GIRK thallium flux, either direction, primary screen, M4 allosteric agonist project, cell-based, HEK293 M4/GIRK, BTC-AM (AID 625).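 Further: thallium influx through GIRK channels coupled to M4 in HEK293 cells with BTC-AM dye.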 To be noted: at 10 µM, actives lie on both sides. The method, boiled down: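 Material: M4/GIRK1/GIRK2 stable HEK293 cell line. Medium: pH 7.3 thallium assay buffer. Dosing: single compound concentration, 10 µM final. Schedule: 1 h dye loading, 2 min kinetic read. Measured by: kinetic fluorescence with BTC-AM dye. Read-out: post-addition slope, 15–24 s, of baseline-normalized fluorescence. Benchmarks: carbachol and DMSO controls.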

Test [7] is described as follows: inhibitors of Sendai virus-induced IRF3 signaling, primary screen, TLR/RLR signaling modifier project, cell-based, Sendai virus stimulus, luciferase, 10K MLSCN set (AID 602276;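 active means inhibition at or above 50% at 10 µM; inactive means inhibition below 50%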;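 further: firefly luciferase from ISG56 promoter only with Renilla not read in this screen; 0% = Sendai virus plus DMSO and 100% = medium plus DMSO without virus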). The following applies: HEK293 RL24 IRF3 luciferase reporter, at 10 µM, stronger effect = higher value.
Test [8] is described as follows: inhibitors of poly I:C-induced TLR3 signaling, primary screen, cell-based, poly I:C stimulus, luciferase, 10K MLSCN set (AID 602277;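 active means inhibition of the reporter signal at or above 50%; inactive means inhibition below 50%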). To be noted: HEK293-TLR3 RL24 IRF3 luciferase reporter, at 10 µM, stronger effect = higher value. (A reporter such as luciferase makes a cellular process visible.)

The source of these data is PubChem BioAssay.

SMILES strings stand for the structures. The source made the active and inactive calls.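 How the source made its calls, unless noted: active means fluorescence slope after compound addition differing from the mean of all tested samples at 99.7% confidence, mostly higher but some lower; inactive means the rest.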

Voltage-gated potassium channel subunit beta-2 (Rattus norvegicus), sequence (P62483 whole entry, looked up): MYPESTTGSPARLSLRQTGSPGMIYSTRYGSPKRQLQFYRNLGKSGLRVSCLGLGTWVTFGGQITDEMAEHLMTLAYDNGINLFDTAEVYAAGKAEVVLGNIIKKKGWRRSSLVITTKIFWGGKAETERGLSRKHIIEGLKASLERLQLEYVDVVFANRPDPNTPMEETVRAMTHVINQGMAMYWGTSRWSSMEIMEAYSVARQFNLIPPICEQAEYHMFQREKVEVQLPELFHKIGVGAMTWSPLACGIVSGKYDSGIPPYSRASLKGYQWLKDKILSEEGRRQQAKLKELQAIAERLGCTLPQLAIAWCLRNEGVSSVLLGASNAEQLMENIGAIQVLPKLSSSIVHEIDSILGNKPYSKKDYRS
Muscarinic acetylcholine receptor M4 (Homo sapiens), sequence (P08173 whole entry, looked up): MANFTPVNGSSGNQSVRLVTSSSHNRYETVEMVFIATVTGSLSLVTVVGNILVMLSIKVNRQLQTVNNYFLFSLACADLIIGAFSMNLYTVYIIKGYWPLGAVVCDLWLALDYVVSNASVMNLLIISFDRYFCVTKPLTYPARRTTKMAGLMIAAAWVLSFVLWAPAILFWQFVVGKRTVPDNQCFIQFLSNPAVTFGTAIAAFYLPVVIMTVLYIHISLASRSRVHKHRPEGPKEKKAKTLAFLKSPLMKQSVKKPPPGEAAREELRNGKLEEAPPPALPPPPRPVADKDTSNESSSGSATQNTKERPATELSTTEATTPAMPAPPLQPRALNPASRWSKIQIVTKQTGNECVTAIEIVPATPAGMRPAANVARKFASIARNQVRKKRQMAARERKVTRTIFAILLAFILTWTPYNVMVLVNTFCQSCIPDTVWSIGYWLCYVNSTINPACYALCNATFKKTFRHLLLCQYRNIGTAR

One may read the inhibition as the change of the read-out against control, counted positive when it falls. As for `Cc1ccc(S(=O)(=O)NCC2CCC(C(=O)NCCCN3CCOCC3)CC2)cc1` (stereo not drawn), the cell count in test [1] was 305. For the same compound, the inhibition in test [1] is 1.9% (inactive); in test [3], -24.4% (inactive); in test [7] it was 13% (inactive); in test [8], 22.2% (inactive). Besides, the inhibition of aggregation in test [2] is 26.8% (inactive). In addition, the nuclei count stood at 80.7% in test [2] and 112% in test [3]. In addition, the fluorescence slope was -0.564 (inactive) in test [4] and 0.00513 (inactive) in test [6]. Also, the NADPH fluorescence slope in test [5] was -0.000104 (inactive).
`O=C1NC(=O)C2(CCC(C(=O)O)C2)N1` (stereo not drawn): the cell count in test [1] amounted to 557. For the same compound, the inhibition is -17.5% (inactive) in test [1], -72.3% (inactive) in test [3], 13.2% (inactive) in test [7] and 17.5% (inactive) in test [8]. In addition, in test [2], the inhibition of aggregation was -0.1% (inactive). Besides, the nuclei count in test [2] is 100%; in test [3] it was 119%. The fluorescence slope was -0.408 (inactive) in test [4] and 0.00541 (inactive) in test [6]. For the same compound, the NADPH fluorescence slope in test [5] is 3.7e-05 (inactive).
For `CCOc1ccccc1CN1C(=O)c2ccccc2C1C(=O)NCC1CCCO1` (stereo not drawn), the cell count in test [1] amounted to 350. Moreover, the inhibition in test [1] was 7.9% (inactive); in test [3], -214% (inactive); in test [7] it was 7.6% (inactive); in test [8], 5.52% (inactive). The inhibition of aggregation in test [2] is 6.8% (inactive). Besides, the nuclei count in test [2] came to 107%; in test [3], 114%. Besides, the values for the fluorescence slope in test [4] and in test [6] were -0.585 (inactive) and 0.00509 (inactive), respectively. In addition, the NADPH fluorescence slope in test [5] is 2.5e-05 (inactive).
In the case of `CCN(CC)C(=O)c1ccc(NS(=O)(=O)c2ccccc2)cc1`, the cell count in test [1] amounted to 444. Also, the inhibition in test [1] is 0.9% (inactive); in test [3] it was -22.4% (inactive); in test [7] it was -7.99% (inactive); in test [8], -12.2% (inactive). Further, the inhibition of aggregation in test [2] was -9.8% (inactive). Besides, the nuclei count in test [2] was 112%; in test [3], 117%. Moreover, the fluorescence slope in test [4] is -0.478 (inactive); in test [6], 0.0035 (inactive). In addition, the NADPH fluorescence slope in test [5] is -0.000282 (inactive).
In the case of `Cc1cc(NC(=O)CSc2nnc(C3CC3)n2C)no1`, the cell count in test [1] was 296. Further, the inhibition is 1.1% (inactive) in test [1], -26.7% (inactive) in test [3], 8.69% (inactive) in test [7] and 16.1% (inactive) in test [8]. Besides, the inhibition of aggregation in test [2] was 15.4% (inactive). The nuclei count in test [2] turned out to be 96.8%; in test [3], 93.5%. For the same compound, the fluorescence slope in test [4] is -0.55 (inactive); in test [6] it was 0.00523 (inactive). For the same compound, the NADPH fluorescence slope in test [5] is -7.5e-05 (inactive).
On to `O=C(c1cc2ccccc2oc1=O)N1CCSC1c1ccco1` (stereo not drawn), for which, in test [1], the cell count amounted to 310. Besides, the inhibition in test [1] is 5.3% (inactive); in test [3] it was -24.5% (inactive); in test [7], 12.5% (inactive); in test [8] it was 22% (inactive). The inhibition of aggregation in test [2] was 3.2% (inactive). Further, the nuclei count in test [2] is 102%; in test [3], 112%. Besides, the values for the fluorescence slope in test [4] and in test [6] were -0.398 (inactive) and 0.00556 (inactive), respectively. The NADPH fluorescence slope in test [5] is -9.8e-05 (inactive).
As for `Cn1c(=O)[nH]c(=O)c2[nH]c(CN3CCN(C(=O)c4ccco4)CC3)nc21`, in test [1], the cell count is 418. Moreover, the inhibition was -2.3% (inactive) in test [1], -5.3% (inactive) in test [3], 1.74% (inactive) in test [7] and 11% (inactive) in test [8]. For the same compound, the inhibition of aggregation in test [2] was -1.2% (inactive). Further, the nuclei count in test [2] was determined as 124%; in test [3] it was 131%. The fluorescence slope was -0.54 (inactive) in test [4] and 0.00483 (inactive) in test [6]. In addition, in test [5], the NADPH fluorescence slope was -1.3e-05 (inactive).
As to `Cn1c(=O)oc2cc(S(=O)(=O)N3CCC(C(=O)Nc4ccc(OC(F)(F)F)cc4)CC3)ccc21`, the cell count in test [1] was found to be 261. In addition, the inhibition in test [1] was 6.9% (inactive); in test [3], -19.6% (inactive); in test [7], 12.1% (inactive); in test [8], 17% (inactive). For the same compound, the inhibition of aggregation in test [2] was 19.4% (inactive). For the same compound, the nuclei count in test [2] worked out at 103%; in test [3], 75.1%. Also, the results for the fluorescence slope in test [4] and in test [6] were -0.572 (inactive) and 0.00653 (inactive), respectively. Further, in test [5], the NADPH fluorescence slope was -1.9e-05 (inactive).
On to `O=C(CN1C(=O)COc2ccccc21)NCCCN1CCN(Cc2ccccc2)CC1`, for which the cell count in test [1] was 470. For the same compound, the inhibition in test [1] is -2.6% (inactive); in test [3], -131% (inactive); in test [7] it was -9.51% (inactive); in test [8], -8.02% (inactive). Also, the inhibition of aggregation in test [2] is 0.5% (inactive). The nuclei count was 91.9% in test [2] and 232% in test [3]. Besides, the fluorescence slope in test [4] is -0.581 (inactive); in test [6], 0.00512 (inactive). For the same compound, the NADPH fluorescence slope in test [5] was -8.3e-06 (inactive).
`O=S(=O)(NCCSc1ccccc1)c1cccs1`: in test [1], the cell count worked out at 652. For the same compound, the inhibition was -6.3% (inactive) in test [1], -12.2% (inactive) in test [3], 5.83% (inactive) in test [7] and 11.1% (inactive) in test [8]. Further, the inhibition of aggregation in test [2] is -14.5% (inactive). Moreover, the figures for the nuclei count in test [2] and in test [3] were 103% and 104%, respectively. For the same compound, the fluorescence slope in test [4] was -0.208 (inactive); in test [6], 0.00557 (inactive). Moreover, the NADPH fluorescence slope in test [5] was -2e-05 (inactive).
`CC(=O)Nc1ccc(Oc2cc(C#N)c(C#N)cc2N2CCCCCC2)cc1`: the cell count in test [1] was determined as 305. The inhibition in test [1] was -7.7% (inactive); in test [3] it was -62.5% (inactive); in test [7], 13.8% (inactive); in test [8], 21.8% (inactive). Also, the inhibition of aggregation in test [2] is -9.6% (inactive). In addition, the nuclei count in test [2] turned out to be 91.5%; in test [3], 127%. Further, the fluorescence slope in test [4] was -0.377 (inactive); in test [6] it was 0.00486 (inactive). In test [5], the NADPH fluorescence slope is 2.3e-05 (inactive).
As to `CC(=O)Nc1ccc(S(=O)(=O)n2cnc(C)c2)cc1`, the cell count in test [1] was found to be 697. In addition, the inhibition in test [1] was -10.2% (inactive); in test [3] it was -26.8% (inactive); in test [7], -6.5% (inactive); in test [8] it was -8.68% (inactive). Moreover, the inhibition of aggregation in test [2] was -20.6% (inactive). Further, the figures for the nuclei count in test [2] and in test [3] were 99.8% and 118%, respectively. For the same compound, the fluorescence slope in test [4] is -0.584 (inactive); in test [6] it was 0.0072 (inactive). Also, the NADPH fluorescence slope in test [5] was 4.1e-05 (inactive).
Regarding `COc1ccc(-c2cc(C(F)(F)F)nc(SCC(=O)NCc3ccco3)n2)cc1OC`, the cell count in test [1] was 614. Moreover, the inhibition was -9.9% (inactive) in test [1], -20.4% (inactive) in test [3], 24.6% (inactive) in test [7] and 23.2% (inactive) in test [8]. Besides, the inhibition of aggregation in test [2] is -5.9% (inactive). Besides, the figures for the nuclei count in test [2] and in test [3] were 94% and 103%, respectively. Besides, the fluorescence slope in test [4] is -0.304 (inactive); in test [6], 0.00529 (inactive). Further, the NADPH fluorescence slope in test [5] was -1.1e-05 (inactive).
